{"source": "paper PMC3287054", "about": "(Bioorganic & medicinal chemistry letters, 2011)", "key": {"[1]": {"system": "C. albicans clinical isolate CaCi-2", "experiment": "CaCi-2 growth inhibition in the presence of fluconazole", "assay_type": "cell-based, Candida albicans", "how_it_was_run": "(§1)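 Candida albicans clinical isolates were incubated with test compound and a fixed 8 μg/mL fluconazole at 37 °C for 48 h. Growth inhibition was read by Alamar blue fluorometry. Values are the average of at least three runs.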"}, "CaCi-2 [2]": {"system": "CaCi-2", "experiment": "Fluconazole MIC determination, CaCi-2", "assay_type": "cell-based", "conditions": "Candida albicans, read-out: MIC for CaCi-2"}, "CaCi-8": {"system": "CaCi-8", "experiment": "Fluconazole MIC determination, CaCi-8", "assay_type": "cell-based", "conditions": "Candida albicans, read-out: MIC for CaCi-8"}, "[3]": {"system": "C. albicans clinical isolate CaCi-8", "experiment": "CaCi-8 growth inhibition in the presence of fluconazole", "assay_type": "cell-based, Candida albicans", "conditions": "at approximately 1 μM, with fluconazole", "how_it_was_run": "as §1"}, "CaCi-2 [4]": {"system": "CaCi-2", "experiment": "CaCi-2 growth inhibition in the absence of fluconazole", "assay_type": "cell-based, Candida albicans"}, "murine 3T3 fibroblasts": {"system": "murine 3T3 fibroblasts", "experiment": "Mammalian fibroblast toxicity counterscreen", "assay_type": "cell-based"}, "[5]": {"system": "Hsp90-dependent signaling pathway", "experiment": "Yeast reporter assay, Hsp90-dependent signaling", "assay_type": "cell-based", "conditions": "Saccharomyces cerevisiae, read-out: IC50 Hsp90-dependent signaling pathway"}, "[6]": {"system": "calcineurin-dependent signaling pathway", "experiment": "Yeast reporter assay, calcineurin-dependent signaling", "assay_type": "cell-based", "conditions": "Saccharomyces cerevisiae, read-out: IC50 calcineurin-dependent signaling pathway"}, "Aqueous": {"experiment": "Aqueous", "assay_type": "physicochemical", "conditions": "aqueous / PBS solution, in words"}}, "data": [{"smiles": "COC1=C2C[C@@H](C)C[C@H](OC)[C@H](O)[C@@H](C)/C=C(\\C)[C@H](OC(N)=O)[C@@H](OC)/C=C\\C=C(/C)C(=O)NC(=CC1=O)C2=O", "note": "[Geldanamycin]", "values": [{"measurement": "inhibition at 10 µM", "setting": "[1]; Candida albicans, read-out: Growth inhibition (control)", "value": 100, "unit": "%"}]}, {"smiles": "OC(Cn1cncn1)(Cn1cncn1)c1ccc(F)cc1F", "note": "[fluconazole]", "values": [{"measurement": "inhibition at 8 µg/mL", "setting": "[1]; Candida albicans, read-out: Baseline growth inhibition in CaCi-2", "value": "60 to 80", "unit": "%"}, {"measurement": "MIC", "setting": "CaCi-2 [2]", "value": 2, "unit": "µg/mL"}, {"measurement": "MIC", "setting": "CaCi-8", "value": 8, "unit": "µg/mL"}]}, {"smiles": "O=C(c1ccc(Cl)cc1)N1CCN(c2ccnc3cc(Cl)ccc23)CC1", "note": "[Compound 1]", "values": [{"measurement": "Growth inhibition of CaCi-2", "setting": "[1]; at approximately 1 μM, with fluconazole", "value": "97–100%"}, {"measurement": "Growth inhibition of CaCi-8", "setting": "[3]", "value": "97–100%"}, {"measurement": "Effect on CaCi-2 in the absence of fluconazole", "setting": "CaCi-2 [4]", "value": "no discernible effect"}, {"measurement": "Concentration up to which murine 3T3 fibroblasts showed no response", "setting": "murine 3T3 fibroblasts", "value": "> 26", "unit": "µM"}, {"measurement": "IC50", "setting": "[5]", "value": "> 26", "unit": "µM"}, {"measurement": "IC50", "setting": "[6]", "value": "> 26", "unit": "µM"}, {"measurement": "Solubility", "setting": "Aqueous", "value": "poor aqueous solubility"}]}]}
